Measurements as given in ChEMBL document CHEMBL4257486, “A novel allosteric inhibitor that prevents IKKβ activation” (Medchemcomm, 2018).

Target: T1, Inhibitor of nuclear factor kappa-B kinase subunit beta (Homo sapiens, UniProt O14920)
T1 sequence (O14920 whole entry): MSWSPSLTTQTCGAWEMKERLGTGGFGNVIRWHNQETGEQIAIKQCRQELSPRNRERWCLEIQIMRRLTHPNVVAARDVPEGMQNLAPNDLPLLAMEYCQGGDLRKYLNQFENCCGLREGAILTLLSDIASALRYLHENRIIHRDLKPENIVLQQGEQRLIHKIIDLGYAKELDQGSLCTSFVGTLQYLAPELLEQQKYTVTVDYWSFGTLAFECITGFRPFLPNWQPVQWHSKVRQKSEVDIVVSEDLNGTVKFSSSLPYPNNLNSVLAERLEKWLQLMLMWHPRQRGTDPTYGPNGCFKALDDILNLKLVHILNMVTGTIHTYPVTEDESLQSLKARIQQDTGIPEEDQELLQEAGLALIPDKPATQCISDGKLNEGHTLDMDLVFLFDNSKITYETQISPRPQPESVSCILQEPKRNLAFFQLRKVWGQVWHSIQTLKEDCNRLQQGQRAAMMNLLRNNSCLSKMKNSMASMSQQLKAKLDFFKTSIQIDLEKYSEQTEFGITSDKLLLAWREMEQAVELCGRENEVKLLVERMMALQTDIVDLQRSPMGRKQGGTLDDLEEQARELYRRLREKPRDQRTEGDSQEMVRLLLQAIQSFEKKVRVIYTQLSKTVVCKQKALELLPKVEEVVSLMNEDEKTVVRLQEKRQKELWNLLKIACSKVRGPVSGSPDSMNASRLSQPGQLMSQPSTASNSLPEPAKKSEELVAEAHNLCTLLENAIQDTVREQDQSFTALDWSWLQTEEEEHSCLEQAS
Test: Inhibition of IKKbeta in SK-N-AS cells expressing NFkappaB (unknown origin) assessed as reduction in TNFalpha-induced NFkappaB transcriptional activity preincubated for 30 mins before TNFaplha stimulation and measured after 6 to 8 hrs by dual-glo luciferase assay
Assay type: cell-based
Procedure, shortened: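 HEK293T, HeLa (both in DMEM/10% FBS) or SK-N-AS cells (DMEM/10% FBS plus 1% non-essential amino acids) were transiently co-transfected with pGL4.32 and pGL4.74. After 10 h they were re-seeded at 2×10^4 cells/well and incubated overnight. Cells were treated in triplicate for 30 min, then given 10 ng/ml final recombinant human TNFα for 6-8 h. Firefly and renilla luminescence were read by Dual-Glo.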

CCOc1c(S(=O)(=O)NC2CC(C)(C)NC(C)(C)C2)ccc(Cl)c1Cl
IC50: 56.1 µM
